Measured values as given in the RNAGym collection of RNA variant scans (doi:10.1002/anie.201605470).

B1: Osa-1-4 twister ribozyme (parent)
chain: CCGCCUAACACUGCCAAUGCCGGUCCCAAGCCCGGAUAAAAGUGGAGGGGGCGG

Variants of: B1
Test: self-cleavage, relative activity (ratio to wild type); higher = more cleavage; co-transcriptional
Summary of the method: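 Values are relative activity: the fraction cleaved, normalised to wild type. A doped DNA template for a 54-nucleotide twister ribozyme from Oryza sativa had 97 % wild-type base and 1 % of each other base at the 48 positions downstream of the cleavage site. The RNA was transcribed in vitro for 2 h at 37 °C so that it could cleave itself co-transcriptionally, then sequenced deeply, with cleavage status scored from the presence or absence of upstream sequence in reads.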

Variant	self-cleavage
G13C G45U	0.01
C14A G47C	0.03
C14A G47A	0.04
C14A G47U	0.05
G13U G42U	0.01
G13U G42C	0.01
G13U G42A	0.02
G13U G30U	0.01
G13U G30C	0.01
G13U G30A	0.01
G13C G30U	0.01
G13C G30A	0.01
G13C G30C	0.02
G13U G53A	0.03
G13U G53U	0.02
G13U G53C	0.01
G13C G35A	0.02
G13C G35C	0.02
G13C G35U	0.04
G13U G22U	0.02
G13U G22C	0.01

Variant	self-cleavage
G13U G22A	0.03
C14G U24G	0.02
C14G U24C	0.04
C14G U24A	0.04
G13U G50U	0.03
G13U G50A	0.03
G13U G50C	0.02
G13U U18G	0.05
G13U U18A	0.03
G13U U18C	0.03
G13C G44A	0.02
G13C G44U	0.03
G13C G44C	0.03
G13C U24G	0.01
G13C U24C	0.03
G13C U24A	0.02
G13C G51A	0.02
G13C G51U	0.02
G13C G51C	0.01
G13U G45U	0.02
G13U G45C	0.01

Variant	self-cleavage
G13U G45A	0.02
C14G C31U	0.05
C14G C31A	0.02
C14G C31G	0.15
C14G C15A	0.06
C14G C15U	0.06
C14G C15G	0.22
C14G U43A	0.09
C14G G53U	0.06
C14G G53C	0.04
C14G G53A	0.09
G13C G50A	0.03
G13C G50U	0.02
G13C G50C	0.02
G13U G35C	0.03
G13U G35A	0.03
G13U G35U	0.03
G13C G48C	0.02
G13C G48A	0.01
G13C G48U	0.01
C14A C27U	0.04

Variant	self-cleavage
C14A C27A	0.07
C14A C27G	0.03
C14G G30U	0.14
C14G G30A	0.07
C14G G30C	0.64
G13U	0.03
G13C	0.03
G13C U12G	0.56
G13C U12C	0.03
G13C U12A	0.03
C14G U37C	0.19
C14G U37A	0.27
C14G U37G	0.25
C14G G50C	0.08
C14G G50U	0.1
C14G G50A	0.13
G13U G34C	0.03
G13U G34A	0.02
G13U G34U	0.03
C14A U43G	0.07
C14A U43C	0.06
